Our source for the Ki and Ratio values is ChEMBL document CHEMBL1131143, “Predictive models for GABAA/benzodiazepine receptor subtypes: studies of quantitative structure-activity relationships for imidazobenzodiazepines at five recombinant GABAA/benzodiazepine receptor subtypes [alphaxbeta3gamma2 (x = 1-3, 5, and 6)] via comparative molecular field analysis” (J Med Chem, 1998).

As a reminder, the Ki is the dissociation constant of the complex between target and ligand, obtained from inhibition or displacement. A higher Ki goes with a looser hold on the target.

Some results are limits rather than exact numbers.

Format in all cases: protein-complex assay
In assay [1] the target is GABA-A receptor; alpha-6/beta-3/gamma-2 (Homo sapiens, UniProt P18507+P28472+Q16445). The assay is described as follows: Binding affinity against Gamma-aminobutyric acid A receptor alpha-6-beta-3-gamma-2. The procedure, abridged: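 Cells scraped into PBS, spun at 3000g, resuspended in 10 mM KH₂PO₄/100 mM KCl pH 7.4. Nonspecific binding with 10⁻⁵ M diazepam; 1 h to equilibrium at 4 °C; filtration, ice-cold buffer wash, scintillation counting.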
GABA-A receptor; alpha-6/beta-3/gamma-2, sequence (Q16445 whole entry, one chain of several): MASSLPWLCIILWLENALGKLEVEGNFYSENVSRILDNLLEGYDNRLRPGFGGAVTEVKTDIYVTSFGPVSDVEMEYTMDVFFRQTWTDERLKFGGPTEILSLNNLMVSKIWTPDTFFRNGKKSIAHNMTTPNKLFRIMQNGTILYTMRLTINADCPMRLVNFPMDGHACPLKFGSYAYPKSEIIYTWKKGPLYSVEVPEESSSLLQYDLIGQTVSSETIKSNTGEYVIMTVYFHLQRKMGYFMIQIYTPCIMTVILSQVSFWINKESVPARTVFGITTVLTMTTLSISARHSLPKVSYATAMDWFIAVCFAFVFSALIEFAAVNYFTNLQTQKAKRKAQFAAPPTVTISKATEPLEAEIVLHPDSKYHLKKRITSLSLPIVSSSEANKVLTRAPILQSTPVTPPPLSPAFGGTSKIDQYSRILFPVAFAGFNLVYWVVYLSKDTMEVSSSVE

For assay [2], the target named is T1, GABA-A receptor; alpha-5/beta-3/gamma-2 (Homo sapiens, UniProt P18507+P28472+P31644).
T1 sequence (P18507 whole entry): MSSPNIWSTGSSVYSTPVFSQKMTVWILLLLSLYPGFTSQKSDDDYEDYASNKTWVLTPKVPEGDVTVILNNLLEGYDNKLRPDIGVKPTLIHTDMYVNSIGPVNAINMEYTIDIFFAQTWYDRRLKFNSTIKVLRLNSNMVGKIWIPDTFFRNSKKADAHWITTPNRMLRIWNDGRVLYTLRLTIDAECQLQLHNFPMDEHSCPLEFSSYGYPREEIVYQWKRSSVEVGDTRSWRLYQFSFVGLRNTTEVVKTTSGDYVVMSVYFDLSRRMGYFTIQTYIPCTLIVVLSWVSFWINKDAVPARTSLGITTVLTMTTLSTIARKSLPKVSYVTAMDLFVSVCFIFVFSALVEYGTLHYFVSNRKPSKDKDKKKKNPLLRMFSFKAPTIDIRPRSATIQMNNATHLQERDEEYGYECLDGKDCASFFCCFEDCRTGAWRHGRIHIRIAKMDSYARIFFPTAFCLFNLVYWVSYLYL
T1 sequence (P28472 whole entry): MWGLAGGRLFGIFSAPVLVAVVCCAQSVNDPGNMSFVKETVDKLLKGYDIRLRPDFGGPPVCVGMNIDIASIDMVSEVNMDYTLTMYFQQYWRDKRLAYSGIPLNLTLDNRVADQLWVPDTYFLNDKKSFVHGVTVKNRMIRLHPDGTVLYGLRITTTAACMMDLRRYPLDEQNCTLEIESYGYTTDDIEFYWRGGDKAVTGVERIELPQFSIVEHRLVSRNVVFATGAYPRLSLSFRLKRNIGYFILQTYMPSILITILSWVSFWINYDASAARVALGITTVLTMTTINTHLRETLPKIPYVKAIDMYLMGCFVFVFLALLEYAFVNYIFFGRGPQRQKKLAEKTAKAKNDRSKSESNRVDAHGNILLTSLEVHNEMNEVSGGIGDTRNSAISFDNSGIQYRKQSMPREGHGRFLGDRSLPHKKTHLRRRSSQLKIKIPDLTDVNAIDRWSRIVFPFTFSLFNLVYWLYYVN
T1 sequence (P31644 whole entry): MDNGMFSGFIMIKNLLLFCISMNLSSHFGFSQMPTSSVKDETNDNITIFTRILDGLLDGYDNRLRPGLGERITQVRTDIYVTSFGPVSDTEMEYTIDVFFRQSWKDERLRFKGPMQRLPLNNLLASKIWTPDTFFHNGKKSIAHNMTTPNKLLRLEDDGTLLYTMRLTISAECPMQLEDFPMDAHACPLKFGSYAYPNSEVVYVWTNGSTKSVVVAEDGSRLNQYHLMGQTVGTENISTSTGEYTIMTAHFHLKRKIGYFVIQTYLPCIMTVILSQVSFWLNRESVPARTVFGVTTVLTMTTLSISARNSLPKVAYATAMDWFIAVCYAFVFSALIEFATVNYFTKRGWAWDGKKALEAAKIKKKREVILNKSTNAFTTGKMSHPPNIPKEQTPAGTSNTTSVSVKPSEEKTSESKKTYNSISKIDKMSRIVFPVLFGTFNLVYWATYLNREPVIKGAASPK
The assay is described as follows: Binding affinity for Gamma-aminobutyric acid A receptor alpha-5-beta-3-gamma-2.

Assay [3] addresses T2, GABA-A receptor; alpha-1/beta-3/gamma-2 (Homo sapiens, UniProt P14867+P18507+P28472).
T2 sequence (P14867 whole entry): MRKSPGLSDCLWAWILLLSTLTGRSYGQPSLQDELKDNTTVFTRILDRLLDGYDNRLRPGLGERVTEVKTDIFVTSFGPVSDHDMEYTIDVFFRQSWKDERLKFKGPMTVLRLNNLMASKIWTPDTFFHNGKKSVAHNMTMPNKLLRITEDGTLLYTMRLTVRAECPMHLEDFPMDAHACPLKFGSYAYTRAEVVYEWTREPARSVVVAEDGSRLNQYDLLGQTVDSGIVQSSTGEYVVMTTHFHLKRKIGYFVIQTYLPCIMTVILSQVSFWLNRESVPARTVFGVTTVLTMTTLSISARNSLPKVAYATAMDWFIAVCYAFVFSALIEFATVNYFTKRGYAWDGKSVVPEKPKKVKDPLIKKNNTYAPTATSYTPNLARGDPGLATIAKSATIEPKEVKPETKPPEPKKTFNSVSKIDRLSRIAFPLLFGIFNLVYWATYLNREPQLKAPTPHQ
T2 sequence (P18507 whole entry): T1 sequence (P18507 whole entry)
T2 sequence (P28472 whole entry): T1 sequence (P28472 whole entry)
Kind of assay: Binding affinity against alpha-1-beta-3-gamma-2 GABAA/BzR receptor subtype.

Assay [4] concerns the target GABA-A receptor; alpha-1/beta-3/gamma-2 (Homo sapiens) (UniProt P14867+P18507+P28472). Kind of assay: It is the ratio of Ki value for alpha-1-beta-3-gamma-2 to that of alpha-5-beta-3-gamma-2.
The target of assay [5] is T3, GABA-A receptor; alpha-3/beta-3/gamma-2 (Homo sapiens, UniProt P18507+P28472+P34903).
T3 sequence (P18507 whole entry): T1 sequence (P18507 whole entry)
T3 sequence (P28472 whole entry): T1 sequence (P28472 whole entry)
T3 sequence (P34903 whole entry): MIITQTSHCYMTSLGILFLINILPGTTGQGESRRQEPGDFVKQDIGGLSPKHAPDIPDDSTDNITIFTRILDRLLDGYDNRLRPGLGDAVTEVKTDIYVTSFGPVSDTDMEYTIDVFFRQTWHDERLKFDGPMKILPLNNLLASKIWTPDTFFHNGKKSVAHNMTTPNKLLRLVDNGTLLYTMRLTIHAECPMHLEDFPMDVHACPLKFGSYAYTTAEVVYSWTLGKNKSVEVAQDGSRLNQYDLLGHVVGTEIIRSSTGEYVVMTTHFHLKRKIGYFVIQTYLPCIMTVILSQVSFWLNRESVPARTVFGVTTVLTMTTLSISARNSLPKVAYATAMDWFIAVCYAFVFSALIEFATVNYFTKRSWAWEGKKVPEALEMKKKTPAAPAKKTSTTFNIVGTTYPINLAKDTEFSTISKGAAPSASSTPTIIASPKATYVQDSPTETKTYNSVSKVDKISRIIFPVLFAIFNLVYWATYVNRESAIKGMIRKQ
The assay is described as follows: Binding affinity against alpha-3-beta-3-gamma-2 GABAA/BzR receptor subtype.

The target of assay [6] is T4, GABA-A receptor; alpha-2/beta-3/gamma-2 (Homo sapiens, UniProt P18507+P28472+P47869).
T4 sequence (P18507 whole entry): T1 sequence (P18507 whole entry)
T4 sequence (P28472 whole entry): T1 sequence (P28472 whole entry)
T4 sequence (P47869 whole entry): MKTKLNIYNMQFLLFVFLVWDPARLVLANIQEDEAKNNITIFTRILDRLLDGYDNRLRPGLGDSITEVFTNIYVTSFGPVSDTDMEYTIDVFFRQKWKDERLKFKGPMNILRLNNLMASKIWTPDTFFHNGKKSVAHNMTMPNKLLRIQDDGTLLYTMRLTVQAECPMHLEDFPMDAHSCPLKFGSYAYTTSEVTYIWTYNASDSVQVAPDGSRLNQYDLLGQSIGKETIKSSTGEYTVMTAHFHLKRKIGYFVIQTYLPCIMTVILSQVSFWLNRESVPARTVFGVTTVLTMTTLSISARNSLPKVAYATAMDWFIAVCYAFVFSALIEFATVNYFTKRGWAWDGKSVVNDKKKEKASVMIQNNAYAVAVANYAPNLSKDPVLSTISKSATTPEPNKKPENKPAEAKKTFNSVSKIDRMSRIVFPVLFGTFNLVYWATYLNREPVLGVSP
Kind of assay: Binding affinity tested against alpha-2-beta-3-gamma-2 GABAA/BzR receptor subtype.

On to `CCOC(=O)c1ncn2c1CN(C)C(=O)c1cc(OCC)ccc1-2`, for which the Ki came out at 51.5 nM in assay [1]; 1.07 nM in assay [2]; 11.2 nM in assay [3]; 16.9 nM in assay [5]; 36 nM in assay [6]. For the same compound, the Ratio in assay [4] came out at 12.4.
Turning to `C#Cc1ccc2c(c1)C(=O)N1CC[C@H]1c1c(-c3nc(CC)no3)ncn1-2`, the Ki was found to be 361 nM in assay [1]; 12.7 nM in assay [2]; 220 nM in assay [3]; 184 nM in assay [5]; 150 nM in assay [6]. The Ratio in assay [4] was 17.
With `CCOCc1ncn2c1CN(C)C(=O)c1cc(Cl)ccc1-2`, the Ki is greater than 300 nM in assay [1]; 82.7 nM in assay [2]; greater than 300 nM in assay [3]; greater than 300 nM in assay [5]; greater than 300 nM in assay [6]. The Ratio in assay [4] is greater than 3.6.
In the case of `C#Cc1ccc2c(c1)C(=O)N1CCC[C@H]1c1c(-c3nc(C)no3)ncn1-2`, the Ki in assay [1] is 301 nM; in assay [2] it was 3.7 nM; in assay [3], 89 nM; in assay [5], 91 nM; in assay [6] it was 70 nM. Further, in assay [4], the Ratio was determined as 24.
On to `C#Cc1ccc2c(c1)C(=O)N1CCC[C@H]1c1c(-c3nc(CC)no3)ncn1-2`, for which the Ki in assay [1] was 150 nM; in assay [2], 2.4 nM; in assay [3], 86 nM; in assay [5] it was 85 nM; in assay [6] it was 40 nM. For the same compound, the Ratio in assay [4] was 36.
Regarding `COCc1ncn2c1CN(C)C(=O)c1cc(Cl)ccc1-2`, the Ki in assay [1] is greater than 300 nM; in assay [2], 38.8 nM; in assay [3], greater than 300 nM; in assay [5] it was greater than 300 nM; in assay [6], greater than 300 nM. Moreover, the Ratio in assay [4] is greater than 7.7.
For the compound `CC(=O)c1ncn2c1CN(C)C(=O)c1cc(Cl)ccc1-2`, the Ki in assay [1] turned out to be 29500 nM; in assay [2], 2610 nM; in assay [3], 17500 nM; in assay [5], 22100 nM; in assay [6] it was 33800 nM. Moreover, in assay [4], the Ratio was found to be 6.7.
Consider `CN1Cc2c(C(=O)OC(C)(C)C)ncn2-c2ccc(C#CC[Si](C)(C)C)cc2C1=O`, for which the Ki was found to be 301 nM in assay [1]; 23 nM in assay [2]; 275 nM in assay [3]; 337 nM in assay [5]; 387 nM in assay [6]. Besides, the Ratio in assay [4] was found to be 12.
Consider `CCc1ccc2c(c1)C(=O)N(C)Cc1c(C(=O)OC(C)(C)C)ncn1-2`, for which the Ki in assay [1] was 22.9 nM; in assay [2], 1.72 nM; in assay [3] it was 14.8 nM; in assay [5], 25.3 nM; in assay [6] it was 56 nM. For the same compound, the Ratio in assay [4] turned out to be 8.6.
On to `C#Cc1ccc2c(c1)C(=O)N1CC[C@H]1c1c(C(=O)OCC)ncn1-2`, for which the inhibitory constant (Ki) in assay [1] stood at 42 nM; in assay [2] it was 0.37 nM; in assay [3], 21 nM; in assay [5], 10 nM; in assay [6], 12 nM. For the same compound, the Ratio in assay [4] came out at 57.
As for `CN1Cc2c(CCl)ncn2-c2ccc(Cl)cc2C1=O`, the inhibitory constant (Ki) in assay [1] was greater than 300 nM; in assay [2], 28.5 nM; in assay [3], greater than 300 nM; in assay [5], greater than 300 nM; in assay [6] it was greater than 300 nM. Moreover, the Ratio in assay [4] was greater than 10.5.
For `CCOC(=O)c1ncn2c1[C@@H]1CCN1C(=O)c1cc(C#C[Si](C)(C)C)ccc1-2`, the inhibitory constant (Ki) in assay [1] came out at 180 nM; in assay [2], 2.6 nM; in assay [3], 83 nM; in assay [5] it was 48 nM; in assay [6], 60 nM. Also, the Ratio in assay [4] was found to be 32.
As for `CC#Cc1ccc2c(c1)C(=O)N(C)Cc1c(C(=O)OCC)ncn1-2`, the inhibitory constant (Ki) in assay [1] was greater than 100 nM; in assay [2], 1.68 nM; in assay [3], 10.1 nM; in assay [5] it was 16.5 nM; in assay [6], 22.2 nM. Also, the Ratio in assay [4] is 6.
As for `CCc1ncn2c1CN(C)C(=O)c1cc(Cl)ccc1-2`, the Ki in assay [1] was determined as 3650 nM; in assay [2], 182 nM; in assay [3], 408 nM; in assay [5], 1130 nM; in assay [6] it was 1530 nM. Further, the Ratio in assay [4] was determined as 2.2.
`CCOC(=O)c1ncn2c1[C@@H]1CCCN1C(=O)c1cc(OC)ccc1-2`: the Ki in assay [1] was found to be 83.2 nM; in assay [2], 0.45 nM; in assay [3] it was 48.5 nM; in assay [5], 27.5 nM; in assay [6], 27.4 nM. The Ratio in assay [4] was determined as 108.
As to `CCOC(=O)c1ncn2c1[C@@H]1CCN1C(=O)c1cc(Br)ccc1-2`, the Ki in assay [1] amounted to 31 nM; in assay [2], 0.3 nM; in assay [3], 17 nM; in assay [5], 6.7 nM; in assay [6], 13 nM. The Ratio in assay [4] was 56.
Consider `CCCCCc1ncn2c1CN(C)C(=O)c1cc(Cl)ccc1-2`, for which the Ki is 960 nM in assay [1]; 369 nM in assay [2]; 2050 nM in assay [3]; 2910 nM in assay [5]; 2900 nM in assay [6]. In addition, in assay [4], the Ratio amounted to 5.6.
